Test results reported in ChEMBL document CHEMBL5344483, “Design and synthesis of novel chloropyridazine hybrids as promising anticancer agents acting by apoptosis induction and PARP-1 inhibition through a molecular hybridization strategy” (RSC Med Chem, 2024).
Active and inactive are the calls of the source. No cut-off for these calls is given here.

Experiments:
[1] = target: T1, Poly [ADP-ribose] polymerase 1 (Homo sapiens, UniProt P09874); assay: Inhibition of PARP1 (unknown origin) by ELISA
[2] = Cytotoxicity against human HSF (VGS) cells assessed as growth inhibition at 100 microg/mL by SRB assay relative to control; format: toxicity, cell-based; conditions: at 100 µg/mL, read-out: GI
FaDu [3] = assay: Anticancer activity against human FaDu cells assessed as growth inhibition at 100 microg/mL by SRB assay relative to control; format: functional; conditions: read-out: GI
Procedure, shortened: (§1)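 Cells seeded at 3×10^3 per well and allowed to attach for 24 h. Treated with 100 µg/mL compound for 48 h, triplicate wells, with a 1% v/v DMSO vehicle control. Fixed in 20% TCA, stained with 0.4% SRB, and OD read at 570 nm. Survival fraction is treated OD/control OD.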

MDA-MB-468 [4] = assay: Cytotoxicity against human MDA-MB-468 cells by SRB assay; format: functional, cell-based
Procedure, shortened: (§2)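 Cells seeded at 3×10^3 per well and allowed to attach for 24 h. Exposed to […], 12.5, 25 and 50 µg/mL for 48 h, triplicate wells per concentration, with a 1% v/v DMSO vehicle. Fixed in 20% TCA, stained with 0.4% SRB, and OD read at 570 nm. IC50 from sigmoidal dose-response fit of survival fraction (treated/control OD).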

NCI-H460 = assay: Anticancer activity against human NCI-H460 cells assessed as growth inhibition at 100 microg/mL by SRB assay relative to control; format: functional; conditions: read-out: GI; procedure, shortened: as §1
A549 = assay: Anticancer activity against human A549 cells assessed as growth inhibition at 100 microg/mL by SRB assay relative to control; format: functional; conditions: read-out: GI; procedure, shortened: as §1
A-375 = assay: Anticancer activity against human A-375 cells assessed as growth inhibition at 100 microg/mL by SRB assay relative to control; format: functional; conditions: read-out: GI; procedure, shortened: as §1
HeLa = assay: Anticancer activity against human HeLa cells assessed as growth inhibition at 100 microg/mL by SRB assay relative to control; format: functional; conditions: read-out: GI; procedure, shortened: as §1
SK-BR-3 = assay: Anticancer activity against human SK-BR-3 cells assessed as growth inhibition at 100 microg/mL by SRB assay relative to control; format: functional; conditions: read-out: GI; procedure, shortened: as §1
Huh-7 = assay: Anticancer activity against human Huh-7 cells assessed as growth inhibition at 100 microg/mL by SRB assay relative to control; format: functional; conditions: read-out: GI; procedure, shortened: as §1
HNO 97 cell line [5] = assay: Anticancer activity against human HNO97 cells assessed as growth inhibition at 100 microg/mL by SRB assay relative to control; format: functional; conditions: read-out: GI; procedure, shortened: as §1
MDA-MB-468 [6] = assay: Anticancer activity against human MDA-MB-468 cells assessed as growth inhibition at 100 microg/mL by SRB assay relative to control; format: functional; conditions: read-out: GI; procedure, shortened: as §1
HCT-116 = assay: Anticancer activity against human HCT-116 cells assessed as growth inhibition at 100 microg/mL by SRB assay relative to control; format: functional; conditions: read-out: GI; procedure, shortened: as §1
MCF7 = assay: Anticancer activity against human MCF7 cells assessed as growth inhibition at 100 microg/mL by SRB assay relative to control; format: functional; conditions: read-out: GI; procedure, shortened: as §1
HNO 97 cell line [7] = assay: Cytotoxicity against human HNO97 cells by SRB assay; format: functional, cell-based; procedure, shortened: as §2
FaDu [8] = assay: Cytotoxicity against human FaDu cells by SRB assay; format: functional, cell-based; procedure, shortened: as §2
MDA-MB-231 = assay: Antiproliferative activity against human MDA-MB-231 cells assessed as reduction in cell growth by coomassie Brilliant Blue staining based analysis; format: functional
[9] = target: T1, Poly [ADP-ribose] polymerase 1; assay: Inhibition of human PARP-1 in MDA-MB-231 cells assessed as accumulation of cleaved PARP-1 by immunoblot analysis; format: cell-based
Procedure, shortened: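 Drug-treated cells lysed and protein measured by BCA. Lysate (30 µg) separated by SDS-PAGE and transferred to PVDF. Probed with anti-PARP1 primary antibody (1:1000), then HRP-conjugated secondary (1:10,000), with alpha-tubulin as loading probe. Detected by ECL. Blots representative of at least three independent experiments.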

T1 sequence (P09874 whole entry): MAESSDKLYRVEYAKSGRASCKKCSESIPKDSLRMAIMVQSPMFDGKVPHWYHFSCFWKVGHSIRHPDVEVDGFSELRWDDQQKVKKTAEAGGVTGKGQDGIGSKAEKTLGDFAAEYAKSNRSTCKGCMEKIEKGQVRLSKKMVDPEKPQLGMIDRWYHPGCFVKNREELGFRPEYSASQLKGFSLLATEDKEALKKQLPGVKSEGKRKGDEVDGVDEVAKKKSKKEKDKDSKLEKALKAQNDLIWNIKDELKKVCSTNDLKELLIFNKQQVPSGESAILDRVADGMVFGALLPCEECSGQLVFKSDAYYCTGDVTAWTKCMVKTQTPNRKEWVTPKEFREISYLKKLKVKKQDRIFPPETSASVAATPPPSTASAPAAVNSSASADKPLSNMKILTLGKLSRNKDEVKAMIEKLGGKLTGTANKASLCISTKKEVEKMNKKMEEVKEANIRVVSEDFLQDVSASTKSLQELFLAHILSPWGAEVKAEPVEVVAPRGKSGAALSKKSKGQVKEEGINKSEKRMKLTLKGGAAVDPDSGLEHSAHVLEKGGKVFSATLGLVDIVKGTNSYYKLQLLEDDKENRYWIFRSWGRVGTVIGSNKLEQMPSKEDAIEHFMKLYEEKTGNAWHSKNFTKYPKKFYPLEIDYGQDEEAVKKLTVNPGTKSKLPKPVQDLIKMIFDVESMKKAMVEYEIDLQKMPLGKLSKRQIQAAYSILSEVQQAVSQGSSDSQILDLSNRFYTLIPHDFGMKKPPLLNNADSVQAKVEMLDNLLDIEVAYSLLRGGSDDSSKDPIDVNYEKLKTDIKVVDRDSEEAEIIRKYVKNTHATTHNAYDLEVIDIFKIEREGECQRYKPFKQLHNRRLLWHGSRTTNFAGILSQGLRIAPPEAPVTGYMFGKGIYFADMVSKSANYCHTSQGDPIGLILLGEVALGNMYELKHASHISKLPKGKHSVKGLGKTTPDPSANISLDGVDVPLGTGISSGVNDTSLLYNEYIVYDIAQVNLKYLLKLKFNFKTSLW

| SMILES | IC50 [1] [µM] | inhibition at 100 microg/mL [2] [%] | inhibition of growth at 100 µg/mL (FaDu [3]) [%] | IC50 (MDA-MB-468 [4]) [µM] | inhibition of growth at 100 µg/mL (NCI-H460) [%] | inhibition of growth at 100 µg/mL (A549) [%] | inhibition of growth at 100 µg/mL (A-375) [%] | inhibition of growth at 100 µg/mL (HeLa) [%] | inhibition of growth at 100 µg/mL (SK-BR-3) [%] | inhibition of growth at 100 µg/mL (Huh-7) [%] | inhibition of growth at 100 µg/mL (HNO 97 cell line [5]) [%] | inhibition of growth at 100 µg/mL (MDA-MB-468 [6]) [%] | inhibition of growth at 100 µg/mL (HCT-116) [%] | inhibition of growth at 100 µg/mL (MCF7) [%] | IC50 (HNO 97 cell line [7]) [µM] | IC50 (FaDu [8]) [µM] | Activity (MDA-MB-231) | inhibition [9] |
| --- | --- | --- | --- | --- | --- | --- | --- | --- | --- | --- | --- | --- | --- | --- | --- | --- | --- | --- |
| COc1cc(O)ccc1C(=O)/C=C/c1ccc(O)cc1 | 1.92 | – | – | – | – | – | – | – | – | – | – | – | – | – | – | – | – | – |
| O=C1NC(=O)/C(=C\c2ccc(Oc3ccc(Cl)nn3)cc2)S1 | – | 56.9 | 65.2 | 108 | 23.8 | 57.8 | 34.2 | 15.3 | 63.8 | 52.9 | 40.3 | 73 | 55.8 | 49.9 | – | – | – | – |
| O=C(/C=C/c1ccc(Oc2ccc(Cl)nn2)cc1)c1ccc(OCc2ccccc2)cc1 | – | 67.8 | 85.4 | 54.2 | 46.9 | 77.1 | 67.2 | 68.2 | 73.2 | 73.9 | 85.5 | 89.8 | 61.4 | 71.7 | 74.5 | 79 | – | – |
| O=C(/C=C/c1ccc(Oc2ccc(Cl)nn2)cc1)c1ccccc1 | – | 52.2 | 80.9 | 26.4 | 55.9 | 66.4 | 29.3 | 51 | 70.5 | 74.8 | 85.3 | 90.5 | 39 | 63 | 16.9 | 17.8 | Active | – |
| COc1cccc2c1C(=O)c1c(O)c3c(c(O)c1C2=O)C[C@@](O)(C(=O)CO)C[C@@H]3O[C@H]1C[C@H](N)[C@H](O)[C@H](C)O1 [DOXORUBICIN] | – | 52.9 | 84.5 | 6.8 | 75.5 | 66.7 | 84 | 73 | 71.1 | 69.6 | 84.5 | 94 | 82.9 | 75.6 | 7 | 14 | – | – |
| O=c1[nH]nc2c3c(cccc13)Oc1ccc(CN3CCC(O)CC3)cc1-2 [E-7016] | 3 | – | – | – | – | – | – | – | – | – | – | – | – | – | – | – | – | – |
| COc1ccc(COc2ccc(C(=O)/C=C/c3ccc(Oc4ccc(Cl)nn4)cc3)cc2)cc1 | – | 53.5 | 75.5 | 93 | 44.8 | 72 | 59.3 | 40.4 | 60.8 | 69.3 | 82.4 | 88.4 | 44 | 60.6 | 40.2 | 95.2 | – | – |
| O=C(/C=C/c1ccc(Oc2ccc(Cl)nn2)cc1)c1ccc(OCc2ccc(OC(F)(F)F)cc2)cc1 | – | 49.4 | 84.9 | 68.3 | 49.7 | 57.8 | 53 | 40.5 | 67.4 | 66.3 | 81 | 80.3 | 39.6 | 53.6 | 20.3 | 83.5 | – | – |
| O=C(/C=C/c1ccc(Oc2ccc(Cl)nn2)cc1)c1ccc(OCc2ccc(F)c(Cl)c2)cc1 | – | 54 | 61.8 | 36.3 | 54.6 | 69.2 | 39 | 36.2 | 49.8 | 61.9 | 75.6 | 78.2 | 55 | 47.2 | 30.3 | – | – | – |
| CC(=O)Nc1ccc(C(=O)/C=C/c2ccc(Oc3ccc(Cl)nn3)cc2)cc1 | – | 70.2 | 86.5 | 81.5 | 63.3 | 69.3 | 71.7 | 62.9 | 71.3 | 77.5 | 85.5 | 89.7 | 54.5 | 75 | 21.6 | 30.6 | Active | Active |
| CC1(COc2ccc(/C=C3/SC(O)=NC3=O)cc2)CCCCC1 | 25 | – | – | – | – | – | – | – | – | – | – | – | – | – | – | – | – | – |
| O=C(/C=C/c1ccc(Oc2ccc(Cl)nn2)cc1)c1ccc([N+](=O)[O-])cc1 | – | 65.6 | 82.7 | 36.7 | 64.2 | 75.1 | 62.2 | 63.9 | 74.8 | 72.1 | 88.6 | 91.9 | 55.1 | 72.9 | 28.8 | 60.2 | – | – |
| Cc1ccc(C(=O)/C=C/c2ccc(Oc3ccc(Cl)nn3)cc2)cc1 | – | 67.8 | 80.2 | 74.1 | 72.4 | 74.1 | 69.1 | 72.4 | 70.6 | 75.4 | 84.8 | 88 | 78.5 | 72.4 | 15.7 | 120 | Active | – |
| O=C(/C=C/c1ccc(Oc2ccc(Cl)nn2)cc1)c1ccc(O)cc1 | – | 61 | 85 | 116 | 68.3 | 73.8 | 59.2 | 73.2 | 68.2 | 72 | 79.3 | 79.2 | 76.4 | 68.5 | 31.2 | 122 | – | – |
| COC1CCN(C(=O)c2cc(Cc3n[nH]c(=O)c4ccccc34)ccc2F)CC1 [AZD2461] | 0.002 | – | – | – | – | – | – | – | – | – | – | – | – | – | – | – | – | – |
| COc1ccc(C(=O)/C=C/c2ccc(Oc3ccc(Cl)nn3)cc2)cc1 | – | 53.5 | 68.2 | 112 | 63.1 | 77 | 52.6 | 58.4 | 66.7 | 71.4 | 69.1 | 85.6 | 62.7 | 62.1 | 54.5 | – | – | – |
